Bioassay records as filed in PubChem.
A selection: hits, their analogues and other compounds. The true share with any hit is near 2.6%.
PRMT1 FP inh = PRMT1 methyltransferase inhibitors, primary screen, biochemical, fluorescence polarization; recombinant PRMT1, activity-based probe fluorescence polarization; 370,000 compounds, 1.3% hits; Protein arginine N-methyltransferase 1 (Homo sapiens), Q99873; inhibition, % at 2.79 µM;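 active = inhibition above about 21% made by adding two undisclosed values, limit read from the data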
Target sequence (Q99873 whole entry, looked up): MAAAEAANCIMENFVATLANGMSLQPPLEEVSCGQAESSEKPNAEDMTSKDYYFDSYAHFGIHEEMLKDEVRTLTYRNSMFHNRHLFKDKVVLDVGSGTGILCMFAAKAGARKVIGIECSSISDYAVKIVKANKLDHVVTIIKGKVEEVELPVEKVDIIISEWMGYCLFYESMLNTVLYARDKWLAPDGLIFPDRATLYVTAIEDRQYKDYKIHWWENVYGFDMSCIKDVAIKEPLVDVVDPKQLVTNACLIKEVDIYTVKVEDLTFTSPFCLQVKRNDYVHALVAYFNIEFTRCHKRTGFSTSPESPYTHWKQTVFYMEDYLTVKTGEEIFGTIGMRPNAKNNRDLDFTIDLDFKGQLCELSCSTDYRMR
PAD4 FP inh = human PAD4 inhibitors, primary screen, biochemical, fluorescence polarization, 1536-well format. AID 485272, 2010. recombinant PAD4, RCA probe fluorescence polarization. 330,000 compounds, 0.41% hits. inhibition, % at 6.36 µM;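 active = percent inhibition above a cutoff equal to the mean of all tested compounds plus 3 SD, cut at about 15% in these data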;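 also: 0% = PAD4 with RCA probe and DMSO and 100% = probe without PAD4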
TDP2 inh = human TDP2 enzyme inhibitors, primary screen, biochemical, epi absorbance, recombinant enzyme; AID 720702, 2013; Tyrosyl-DNA phosphodiesterase 2 (Homo sapiens), O95551; T5PNP hydrolysis, p-nitrophenol absorbance 415 nm; inhibition, % at 12.8 µM; 370,000 compounds, 0.34% hits;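 active = inhibition above the mean of all tested compounds plus 3 SD, set per campaign, cut at about 25% in these data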;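 also: 0% = DMSO with enzyme and 100% = buffer with substrate but no TDP2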
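System: recombinant human TDP2 / Amount: 120 nM TDP2 per well / Also added: 5 mM T5PNP chromogenic substrate / Doses: 12.8 µM single point, 1% DMSO / Incubation: 2 h at 37 °C / Detection: p-Nitrophenol epi absorbance / Evaluation: % inhibition relative to enzyme-containing and enzyme-free wells / Repeats: singlicate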
GSTO1 counter = inhibitors of recombinant GSTO1, primary screen, counter-screen for RBBP9 inhibitor project, biochemical, fluorescence polarization; activity-based probe fluorescence polarization; inhibition, % at 5.96 µM; 300,000 compounds, 1.1% hits;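 active = inhibition above the campaign mean inhibition plus 3 SD, cut at about 35% in these data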;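 also: 0% = GSTO1-1 with DMSO and 100% = wells lacking GSTO1-1 enzyme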
Target sequence (P78417 whole entry, looked up): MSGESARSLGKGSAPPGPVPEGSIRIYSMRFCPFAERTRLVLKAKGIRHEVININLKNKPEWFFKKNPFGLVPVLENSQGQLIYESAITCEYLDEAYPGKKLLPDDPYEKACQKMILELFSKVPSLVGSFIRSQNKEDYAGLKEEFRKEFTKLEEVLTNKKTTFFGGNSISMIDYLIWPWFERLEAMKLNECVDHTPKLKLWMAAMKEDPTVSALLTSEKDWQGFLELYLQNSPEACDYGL
Apaf-1 inh = inhibitors of human Apaf-1 apoptosome, primary screen, biochemical, DEVD-Rh110 fluorescence, uHTS; Apoptotic protease-activating factor 1 (Homo sapiens), O14727; reconstituted apoptosome caspase-3 activity; inhibition, % at 20 µM; 330,000 compounds, 0.71% hits; active = inhibition of at least 40% at 20 µM;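 also: plate controls were DMSO wells for no effect and DEVD-CHO caspase inhibitor wells for full effect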
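Material: reconstituted apoptosome with Apaf-1, cytochrome c, caspase-9, procaspase-3, dATP. Technique: Rh110 fluorescence intensity. Buffer or medium: pH 7.5 Hepes buffer with CHAPS, BSA, DTT. Times: 30 min plus 50 min, RT.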
GSTO1 inh conf = GSTO1 inhibitor hit confirmation, counter-screen for RBBP9 inhibitor project, biochemical, fluorescence polarization, triplicate; shares compounds with GSTO1 counter; recombinant GSTO1, probe fluorescence polarization; inhibition, % at 5.96 µM; 2,400 compounds, 54% hits;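 active = inhibition above the primary screen's cutoff, its mean inhibition plus 3 SD, cut at about 35% in these data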;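 also: loss of polarization as inhibitors block binding of rhodamine sulfonate ester activity probe; 0% = GSTO1 with DMSO and 100% = wells lacking GSTO1 enzyme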
PAD4 FP conf = human PAD4 inhibitors, confirmation, biochemical, fluorescence polarization. recombinant PAD4, RCA probe fluorescence polarization. 1,200 compounds, 28% hits. shares compounds with PAD4 FP inh. inhibition, % at 6.36 µM;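 active = mean inhibition across replicates above the hit cutoff set by the earlier primary screen, cut at about 15% in these data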;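 also: inhibitors block active-site labeling by the probe so polarization falls; 0% = PAD4 with probe and DMSO and 100% = probe without PAD4 enzyme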
Apaf-1 inh conf2 = Apaf-1 inhibitors, single-dose retest, confirmation, biochemical, fluorescence, DEVD-Rh110, 20 µM | inhibition, % at 20 µM | 1,800 compounds, 25% hits | shares compounds with Apaf-1 inh | reconstituted apoptosome, caspase-3 DEVD-Rh110 fluorescence;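 active = mean inhibition of at least 40% at 20 µM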;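 also: plate controls were DMSO wells for no effect and DEVD-CHO caspase inhibitor control wells for full effect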
Rh110 quench = Rh110 fluorescence interference by putative Apaf-1 inhibitors, confirmation, artefact control for Apaf-1 inhibitor project, biochemical, 20 µM; AID 504615, 2011; shares compounds with Apaf-1 inh; 1,800 tested, under 10 active; activation (fluorescence interference), % at 20 µM; quenched caspase reaction;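 active = signal rise of 40% or more at 20 µM, treated as a fluorescence artifact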
Apaf1 inh interf = fluorescence interference of Apaf-1 inhibitor hits, dose response, artefact control for Apaf-1 inhibitor project | AID 588538, 2011 | shares compounds with Apaf-1 inh | 460 tested, under 10 active | fluorescence interference counterscreen, Apaf-1 assay format | IC50, µM; call rule not given here
* marks the source's active call; other numbers are inactive results; / = no result given.

SMILES	PRMT1 FP inh	PAD4 FP inh	TDP2 inh	GSTO1 counter	Apaf-1 inh	GSTO1 inh conf	PAD4 FP conf	Apaf-1 inh conf2	Rh110 quench	Apaf1 inh interf
COc1ccc(Br)cc1CNc1ccc(O)cc1	17	28*	6	86*	95*	6	2	19	5	/
C(=Nc1cccc2c(N=Cc3ccco3)cccc12)c1ccco1	/	62*	/	40*	92*	3	9	28	0	/
CC(C)(C)N1C(=O)Cc2c1nc(N)c1c(N)nc(N3CCCCC3CO)c(C#N)c21 (stereo unspecified)	/	10	/	91*	99*	88*	/	21	3	/
COc1ccc(CCn2c(N)c(C#N)c3nc4ccccc4nc32)cc1OC	-2	24*	-2	57*	60*	-5	-11	-2	1	/
CCc1ccc(CNc2ccc3c(c2)ncn3CC)cc1	3	3	-14	4	9	/	/	/	/	/
O=C1[C@@H](c2ccccc2)CC[C@@H]2C=CC[C@H]3CCN1[C@@H]32	1	/	4	/	/	/	/	/	/	/
Nc1nnc2c(n1)CCCC2	3	9	21	67*	83*	10	/	72*	-27	>100
CC(=O)Nc1ccc(S(=O)(=O)Nc2ncccn2)cc1	0	5	7	3	-17	/	/	/	/	/
Cc1[nH][nH]c(=O)c1C(c1ccc(-c2cccc(Cl)c2)o1)c1c(C)[nH][nH]c1=O	/	44*	/	72*	87*	57*	36*	41*	-2	>100
CCCC[n+]1ccn(C2=C([O-])c3ccccc3C(=O)/C2=N\S(=O)(=O)c2ccc(Cl)cc2)c1	-1	-8	11	75*	52*	71*	/	56*	15	>100
CCc1ccc(S(=O)(=O)/N=C2\C=C(Nc3ccc(O)cc3)C(=O)c3ccccc32)cc1	/	52*	/	87*	95*	87*	50*	96*	5	>100
S=C(NCCc1c[nH]c2ccccc12)NC1CCCC1	1	5	1	-1	-4	/	/	/	/	/
Cc1oc2c(C)c(O)ccc2c(=O)c1-c1ccc2ccccc2n1	1	84*	-3	1	-19	/	-6	/	/	/
O=C(O)CC1S/C(=N/N=C/c2ccc(-c3ccccc3[N+](=O)[O-])o2)NC1=O (stereo unspecified)	18	20*	0	62*	73*	9	-2	21	2	/
CN(C)c1ncc(C2=C(Cl)C(=O)C(N3CCCC3)=C(Cl)C2=O)s1	68*	7	27*	88*	83*	81*	/	42*	3	>100
O=C1CCCC(=O)N1c1ccc(O)cc1	-3	-1	-5	6	-2	/	/	/	/	/
Cc1ccc(S(=O)(=O)NCC2COc3ccccc3O2)cc1 (stereo unspecified)	-1	0	-7	10	-5	/	/	/	/	/
CC(=O)Nc1ccc(SCC(=O)c2ccc(Br)s2)cc1	63*	35*	6	12	4	/	12	/	/	/
CCOC(=O)c1ccc(NC2=CC(=O)C(=O)c3ccccc32)cc1	7	-11	9	77*	72*	87*	/	88*	8	>100
CC(=O)Nc1ccc2nc(CN3CCN(Cc4ccc(F)cc4)C(CCO)C3)ccc2c1 (stereo unspecified)	0	1	-4	-1	-21	/	/	/	/	/
CC(=O)Oc1cccc(N2C(=O)C3CC=CCC3C2=O)c1 (stereo unspecified)	1	1	12	1	8	/	/	/	/	/
NS(=O)(=O)c1ccc(CCNC(=O)c2cc(-c3ccccc3)nc3ccccc23)cc1	-2	-3	3	-9	1	/	/	/	/	/
Cc1ccc(-c2ccc(/C=N/N=C3/NC(=O)C(CC(=O)O)S3)o2)c([N+](=O)[O-])c1 (stereo unspecified)	1	13	-5	67*	74*	12	/	28	9	/
Cc1ccc(Cl)cc1NC1=C/C(=N\S(=O)(=O)c2cccs2)c2ccccc2C1=O	0	52*	23	74*	95*	94*	54*	97*	0	>100
C=CCn1c(SCC(=O)Nc2ccccc2OC)nc(O)c(CC)c1=O	18	5	0	18	6	/	/	/	/	/
SMILES	PRMT1 FP inh	PAD4 FP inh	TDP2 inh	GSTO1 counter	Apaf-1 inh	GSTO1 inh conf	PAD4 FP conf	Apaf-1 inh conf2	Rh110 quench	Apaf1 inh interf
O=C(c1ccccc1)c1ccc(N2CCN(C(=O)c3cccc(F)c3F)CC2)c(F)c1	0	-3	-9	-2	26	/	/	/	/	/
c1ccc(Cn2ncc3c(N4CCN(c5ccccc5)CC4)ncnc32)cc1	-3	/	-18	/	/	/	/	/	/	/
Clc1ccc(-c2csc(NNC3=NCCCCC3)n2)cc1	18	3	5	15	20	/	/	/	/	/
CCOc1ccc2nc3cc(NCc4ccc(OC)cc4)ccc3c(N)c2c1	/	-7	/	50*	96*	32	/	82*	-4	>100
N#Cc1c(N2CCCC2)nc(N)c2c(N)nc(N3CCCC3)cc12	7	48*	9	93*	98*	91*	43*	99*	9	>100
CC1=NN(c2ccc(C)cc2)C(=O)/C1=C\c1ccc(Br)s1	0	21*	16	40*	89*	12	40*	18	5	/
COc1ccc(-c2nnc3c4ccccc4c(C)nn23)cc1	1	1	-5	-3	15	/	/	/	/	/
COc1cccc(C(=O)Nc2ccc3c(c2)OC[C@H](C)N(C(=O)C2CCCC2)C[C@@H](C)[C@@H](OC)CN(C)C3=O)c1	5	/	-10	/	/	/	/	/	/	/
CCNC1=C(Cl)C(=O)c2ccccc2C1=O	-3	-5	10	70*	51*	8	/	36	5	/
Cc1c2ccccc2nc2c(F)c(NCCO)c(F)c(F)c12	27*	11	13	62*	54*	13	/	22	0	/
CCOC(=O)c1c(C)n(-c2ccc(C)cc2)c2c(C(C(C)=O)C(=O)O)c(Br)c(O)c(O)c12 (stereo unspecified)	21	-1	1	64*	50*	8	/	62*	5	>100
